Experimental data from ChEMBL document CHEMBL1128484, “Cardioselective ammonium, phosphonium, and sulfonium analogues of alpha-tocopherol and ascorbic acid that inhibit in vitro and ex vivo lipid peroxidation and scavenge superoxide radicals” (J Med Chem, 1995).
Values belong to the compound of their own block, whether it stands above or below them.

Assays:
[1] = organism: Rattus norvegicus; assay: The IC50 value was measured for inhibition of lipid autoxidation in rat brain homogenate.; format: functional
How it was run: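 Rat brain homogenate left to autoxidize with test compound present. The read-out is formation of thiobarbituric acid-reactive substances (TBARS). IC50 is the concentration that inhibits TBARS formation by 50%. Values are single or duplicate determinations, or means ± SD.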

[2] = organism: Mus musculus; assay: The ex vivo ID50 value was measured for inhibition of lipid autoxidation in mouse heart homogenate; format: functional; conditions: read-out: ID50 (the source's name)
How it was run: (§1)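 Groups of five CD1 mice were dosed subcutaneously, and hearts were excised 1 h later. Frozen hearts were homogenized, diluted in potassium phosphate buffer and incubated at 37 °C for 2 h. The reaction was stopped on ice with HClO4 and centrifuged. The supernatant was heated with thiobarbituric acid at 100 °C for 15 min. TBARS were extracted into n-butanol and read by fluorescence (ex 515 nm, em 553 nm) against a malondialdehyde dimethylacetal standard. ID50 was taken from semilog plots of log dose versus percent of vehicle control, using at least four doses.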

[3] = organism: Mus musculus; assay: The in vitro IC50 value was measured for inhibition of lipid autoxidation in mouse heart homogenate; format: functional
How it was run: (§2)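 Heart homogenate from untreated mice, diluted in potassium phosphate buffer. Test compound was added at several concentrations before 2 h incubation at 37 °C. The reaction was stopped on ice with HClO4, then heated with thiobarbituric acid at 100 °C for 15 min. TBARS were extracted into n-butanol and read by fluorescence (ex 515 nm, em 553 nm) against a malondialdehyde dimethylacetal standard. IC50 is 50% inhibition of TBARS formation.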

[4] = The reaction rate constant (K) by measuring competition with nitroblue tetrazolium of the superoxide radicals formed by xanthine oxidase/xanthine; format: ADME
[5] = organism: Mus musculus; assay: The ex vivo ID50 value was measured for lipid inhibition of autoxidation in mouse heart homogenate; format: functional; conditions: read-out: ID50 (the source's name); how it was run: as §1
[6] = organism: Mus musculus; assay: The in vitro IC50 value was measured for lipid inhibition of autoxidation in mouse heart homogenate; format: functional; how it was run: as §2
[7] = (§3) The reaction rate constant(K) by measuring competition with nitroblue tetrazolium of the superoxide radicals formed by xanthine oxidase/xanthine; format: ADME
[8] = as §3; format: functional
[9] = tested on: Mus musculus; assay: The ex vivo ID50 value was measured for inhibition of lipid autoxidation in mouse heart homogenate 1 hr after subcutaneous administration.; format: functional; conditions: sc, read-out: ID50 (the source's name); how it was run: as §1

SMILES: CCCCCCCCCCCCCCCCCCOC1=C([O-])C(C(O)C[N+](C)(C)C)OC1=O (centres undefined)
- IC50 ([1]; Rattus norvegicus, Brain): > 20 µM

SMILES: Cc1c(C)c2c(c(C)c1O)CC[C@](C)(CC(=O)[N-][N+](C)(C)C)O2
- IC50 ([1]; Rattus norvegicus, Brain): 8 µM

SMILES: Cc1c(C)c2c(c(C)c1O)CC[C@@](C)(CC[S+](C)C)O2
- IC50 ([1]; Rattus norvegicus, Brain): 2 µM

- K [4]: 27000 M⁻¹ s⁻¹
SMILES: Cc1c(C)c2c(c(C)c1O)CCC(C)(CCN(C)C)O2 (centres undefined)
- ED50 [2]: > 150 µmol/kg
- IC50 [3]: 19 µM

- K [4]: 20000 M⁻¹ s⁻¹
SMILES: Cc1c(C)c2c(c(C)c1O)CCC(C)(C(=O)O)O2 (centres undefined) [TROLOX]
- IC50 [1]: 14 µM

- K [4]: 800 M⁻¹ s⁻¹
SMILES: CSCCC1(C)CCc2c(C)c(O)c(C)c(C)c2O1 (centres undefined)
- ED50 [5]: > 150 µmol/kg
- IC50 [6]: 18 µM
- IC50 ([1]; Rattus norvegicus, Brain): 3 µM

- K [7]: 24000 M⁻¹ s⁻¹
SMILES: Cc1c(C)c2c(c(C)c1O)CCC(C)(CC[P+](C)(C)C)O2.[Br-] (centres undefined)
- IC50 [3]: 10 µM
- ED50 [5]: 8 µmol/kg
- IC50 ([1]; Rattus norvegicus, Brain): 2 µM

- K [4]: 600000 M⁻¹ s⁻¹
SMILES: C[N+](C)(C)CC(O)C1OC(=O)C(O)=C1[O-] (centres undefined)
- IC50 ([1]; Rattus norvegicus, Brain): > 200 µM

- K [4]: 21000 M⁻¹ s⁻¹
SMILES: Cc1c(C)c2c(c(C)c1O)CC[C@@](C)(CC[N+](C)(C)C)O2.Cc1ccc(S(=O)(=O)[O-])cc1
- IC50 ([1]; Rattus norvegicus, Brain): 2.3 µM

SMILES: Cc1c(C)c2c(c(C)c1O)CC[C@@](C)(CC(=O)O)O2
- IC50 ([1]; Rattus norvegicus, Brain): 17 µM

- K [4]: 18000 M⁻¹ s⁻¹
SMILES: Cc1c(C)c2c(c(C)c1O)CC[C@](C)(CC[N+](C)(C)C)O2.Cc1ccc(S(=O)(=O)[O-])cc1
- IC50 ([1]; Rattus norvegicus, Brain): 2.2 µM

SMILES: Cc1c(C)c2c(c(C)c1O)CC[C@@](C)(CCC[C@H](C)CCC[C@H](C)CCCC(C)C)O2 [alpha-TOCHOPHEROL]
- IC50 ([1]; Rattus norvegicus, Brain): 14 µM

SMILES: Cc1c(C)c2c(c(C)c1O)CC[C@](C)(CC[P+](C)(C)C)O2
- IC50 ([1]; Rattus norvegicus, Brain): 2 µM

- K [8]: 350000 M⁻¹ s⁻¹
SMILES: O=C1O[C@H]([C@@H](O)CO)C(O)=C1O

SMILES: Cc1c(C)c2c(c(C)c1O)CCC(C)(C(=O)[N-][N+](C)(C)C)O2 (centres undefined)
- IC50 ([1]; Rattus norvegicus, Brain): 14 µM

SMILES: Cc1c(C)c2c(c(C)c1O)CC[C@](C)(CCN(C)C)O2
- IC50 ([1]; Rattus norvegicus, Brain): 1 µM

- K [7]: 28000 M⁻¹ s⁻¹
SMILES: Cc1c(C)c2c(c(C)c1O)CCC(C)(CC(=O)[N-][N+](C)(C)C)O2 (centres undefined)
- IC50 ([1]; Rattus norvegicus, Brain): 6 µM

SMILES: Cc1c(C)c2c(c(C)c1O)CC[C@@](C)(CCN(C)C)O2
- IC50 ([1]; Rattus norvegicus, Brain): 1 µM

SMILES: Cc1c(C)c2c(c(C)c1O)CC[C@@](C)(CC(=O)[N-][N+](C)(C)C)O2
- IC50 ([1]; Rattus norvegicus, Brain): 9 µM

- K [7]: 21000 M⁻¹ s⁻¹
SMILES: Cc1c(C)c2c(c(C)c1O)CCC(C)(CC[S+](C)C)O2.Cc1ccc(S(=O)(=O)[O-])cc1 (centres undefined)
- IC50 [3]: 7 µM
- ED50 [5]: 6 µmol/kg
- IC50 ([1]; Rattus norvegicus, Brain): 2 µM

SMILES: Cc1c(C)c2c(c(C)c1O)CC[C@@](C)(CC[P+](C)(C)C)O2
- IC50 ([1]; Rattus norvegicus, Brain): 2 µM

- K [7]: 22000 M⁻¹ s⁻¹
SMILES: CC[P+](CC)(CC)CCC1(C)CCc2c(C)c(O)c(C)c(C)c2O1.[Br-] (centres undefined)
- IC50 [3]: 10 µM
- ED50 [5]: 7 µmol/kg
- IC50 ([1]; Rattus norvegicus, Brain): 2 µM

- K [7]: 21000 M⁻¹ s⁻¹
SMILES: CCCCCCCCCCCCCCCCCCOC1=C(O)[C@@H](C(O)CO)OC1=O (some centres undefined)
- IC50 ([1]; Rattus norvegicus, Brain): 6 µM

- K [4]: 24000 M⁻¹ s⁻¹
SMILES: Cc1c(C)c2c(c(C)c1O)CCC(C)(CC[N+](C)(C)C)O2.Cc1ccc(S(=O)(=O)[O-])cc1 (centres undefined)
- IC50 [3]: 19 µM
- ED50 [9]: 11 µmol/kg
- IC50 ([1]; Rattus norvegicus, Brain): 2.6 µM

SMILES: Cc1c(C)c2c(c(C)c1O)CC[C@](C)(CC(=O)O)O2
- IC50 ([1]; Rattus norvegicus, Brain): 14 µM

SMILES: Cc1c(C)c2c(c(C)c1O)CC[C@](C)(CC[S+](C)C)O2
- IC50 ([1]; Rattus norvegicus, Brain): 2 µM
